Laboratory results from ChEMBL document CHEMBL1122773 (1984).
Converted amounts (≈) assume the structure as drawn.

Each molecule was assayed on Staphylococcus aureus (assay: In vitro antibacterial activity for minimum inhibition concentration (MIC) required to inhibit growth of Staphylococcus aureus).
Format: functional
Outline: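 Broth microdilution in brain/heart infusion broth, inoculated with a standardized suspension to a final 10^5 viable cells/mL. Incubation 20 h at 37 °C. MIC read as the lowest concentration preventing visible growth.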
CCc1ccc(C(=O)NC(C(C)Cl)C2OC(SC)C(O)C(O)C2O)nc1 (stereo not drawn) showed an MIC of 62.5 µg/mL (≈ 154 µM).
In the case of CC[C@H]1CCN(CCO)[C@@H](C(=O)NC(C(C)Cl)C2OC(SC)C(O)C(O)C2O)C1 (stereo partly drawn), the MIC is reported as over 160 µg/mL.
With CSC1OC(C(NC(=O)[C@@H]2CC3CCN2CC3)C(C)Cl)C(O)C(O)C1O (stereo partly drawn) the MIC was over 100 µg/mL.
For CCC[C@@H]1CCN[C@H](C(=O)NC(C(C)Cl)C2OC(SC)C(O)C(O)C2O)C1 (stereo partly drawn), the MIC was 0.5 µg/mL (≈ 1.18 µM).
Molecule CCCCCC[C@H]1CCN[C@@H](C(=O)NC(C(C)Cl)C2OC(SC)C(O)C(O)C2O)C1 (stereo partly drawn) has an MIC of 0.5 µg/mL (≈ 1.07 µM).
CSC1OC(C(NC(=O)[C@@H]2CCCCCN2)C(C)Cl)C(O)C(O)C1O (stereo partly drawn) showed an MIC of 1.56 µg/mL (≈ 3.93 µM).
CC[C@H]1CC[C@@H](C(=O)NC(C(C)Cl)C2OC(SC)C(O)C(O)C2O)NC1 (stereo partly drawn) was tested, and the MIC was 2 µg/mL (≈ 4.87 µM).
In the case of CC[C@H]1CCN[C@@H](C(=O)N[C@@H]([C@H]2O[C@H](SC)[C@H](O)[C@@H](O)[C@H]2O)[C@H](C)Cl)C1, the MIC is reported as 250 µg/mL (≈ 608 µM).
Molecule CSC1OC(C(NC(=O)c2ncccc2C)C(C)Cl)C(O)C(O)C1O (stereo not drawn) has an MIC of over 100 µg/mL.
With CC[C@@H]1CCC[C@H](C(=O)NC(C(C)Cl)C2OC(SC)C(O)C(O)C2O)N1 (stereo partly drawn) the MIC was over 25 µg/mL.
CSC1OC(C(NC(=O)[C@H]2CCC[C@@H](C)N2)C(C)Cl)C(O)C(O)C1O (stereo partly drawn) gave an MIC of over 25 µg/mL.
Work on CCc1ccnc(C(=O)NC(C(C)Cl)C2OC(SC)C(O)C(O)C2O)c1 (stereo not drawn) yielded an MIC of 1000 µg/mL (≈ 2470 µM).
CC[C@@H]1CCN(C)[C@H](C(=O)NC(C(C)Cl)C2OC(SC)C(O)C(O)C2O)C1 (stereo partly drawn) showed an MIC of 0.2 µg/mL (≈ 0.471 µM).
For CSC1OC(C(NC(=O)[C@@H]2CCCNC2)C(C)Cl)C(O)C(O)C1O (stereo partly drawn), the MIC was over 80 µg/mL.
For CSC1OC(C(NC(=O)[C@@H]2CCCCN2C)C(C)Cl)C(O)C(O)C1O (stereo partly drawn), the MIC was 3.9 µg/mL (≈ 9.83 µM).
In the case of CSC1OC(C(NC(=O)c2ccccn2)C(C)Cl)C(O)C(O)C1O (stereo not drawn), the MIC is reported as 62.5 µg/mL (≈ 166 µM).
With CSC1OC(C(NC(=O)c2cc(C(C)(C)C)ccn2)C(C)Cl)C(O)C(O)C1O (stereo not drawn) the MIC was over 100 µg/mL.
With CCCc1ccnc(C(=O)NC(C(C)Cl)C2OC(SC)C(O)C(O)C2O)c1 (stereo not drawn) the MIC was over 100 µg/mL.
Work on CSC1OC(C(NC(=O)c2ccncc2)C(C)Cl)C(O)C(O)C1O (stereo not drawn) yielded an MIC of over 1000 µg/mL.
CSC1OC(C(NC(=O)c2cccc(C)n2)C(C)Cl)C(O)C(O)C1O (stereo not drawn) gave an MIC of over 25 µg/mL.
For CCCCCC[C@@H]1CCN(C)[C@H](C(=O)NC(C(C)Cl)C2OC(SC)C(O)C(O)C2O)C1 (stereo partly drawn), the MIC was 0.3 µg/mL (≈ 0.624 µM).
For CSC1OC(C(NC(=O)[C@H]2CC3CCN2CC3)C(C)Cl)C(O)C(O)C1O (stereo partly drawn), the MIC was 50 µg/mL (≈ 122 µM).
CSC1OC(C(NC(=O)[C@H]2C[C@@H](C(C)(C)C)CCN2)C(C)Cl)C(O)C(O)C1O (stereo partly drawn) showed an MIC of over 25 µg/mL.
Molecule CC[C@H]1CCN(C)[C@@H](C(=O)NC(C(C)Cl)C2OC(SC)C(O)C(O)C2O)C1 (stereo partly drawn) has an MIC of over 100 µg/mL.
In the case of CSC1OC(C(NC(=O)[C@H]2CCCCN2C)C(C)Cl)C(O)C(O)C1O (stereo partly drawn), the MIC is reported as over 100 µg/mL.
In the case of CSC1OC(C(NC(=O)[C@H]2CCCCCN2)C(C)Cl)C(O)C(O)C1O (stereo partly drawn), the MIC is reported as over 100 µg/mL.
Molecule CSC1OC(C(NC(=O)[C@@H]2CCCCN2)C(C)Cl)C(O)C(O)C1O (stereo partly drawn) has an MIC of 3.9 µg/mL (≈ 10.2 µM).
In the case of CSC1OC(C(NC(=O)[C@@H]2CCC[C@H](C)N2)C(C)Cl)C(O)C(O)C1O (stereo partly drawn), the MIC is reported as over 25 µg/mL.
In the case of CCCCCC[C@@H]1CCN[C@H](C(=O)NC(C(C)Cl)C2OC(SC)C(O)C(O)C2O)C1 (stereo partly drawn), the MIC is reported as 0.03 µg/mL (≈ 0.0642 µM).
CCCC[C@H]1CCN[C@@H](C(=O)NC(C(C)Cl)C2OC(SC)C(O)C(O)C2O)C1 (stereo partly drawn) gave an MIC of 31.2 µg/mL (≈ 71.1 µM).
With CSC1OC(C(NC(=O)[C@@H]2CCN2)C(C)Cl)C(O)C(O)C1O (stereo partly drawn) the MIC was 25 µg/mL (≈ 70.5 µM).
Molecule CSC1OC(C(NC(=O)[C@H]2CCCCN2)C(C)Cl)C(O)C(O)C1O (stereo partly drawn) has an MIC of 25 µg/mL (≈ 65.3 µM).
Work on CCCC[C@@H]1CCN[C@H](C(=O)NC(C(C)Cl)C2OC(SC)C(O)C(O)C2O)C1 (stereo partly drawn) yielded an MIC of 0.06 µg/mL (≈ 0.137 µM).
Work on CSC1OC(C(NC(=O)[C@H]2CCCNC2)C(C)Cl)C(O)C(O)C1O (stereo partly drawn) yielded an MIC of over 80 µg/mL.
With CCCCCCc1ccnc(C(=O)NC(C(C)Cl)C2OC(SC)C(O)C(O)C2O)c1 (stereo not drawn) the MIC was 50 µg/mL (≈ 108 µM).
CC[C@H]1CCC[C@@H](C(=O)NC(C(C)Cl)C2OC(SC)C(O)C(O)C2O)N1 (stereo partly drawn) was tested, and the MIC was over 25 µg/mL.
CSC1OC(C(NC(=O)[C@@H]2C[C@H](C(C)(C)C)CCN2)C(C)Cl)C(O)C(O)C1O (stereo partly drawn) showed an MIC of 2 µg/mL (≈ 4.56 µM).
CSC1OC(C(NC(=O)[C@H]2NCCCC2C)C(C)Cl)C(O)C(O)C1O (stereo partly drawn) was tested, and the MIC was 12.5 µg/mL (≈ 31.5 µM).
Molecule CCC[C@H]1CCN[C@@H](C(=O)NC(C(C)Cl)C2OC(SC)C(O)C(O)C2O)C1 (stereo partly drawn) has an MIC of over 25 µg/mL.
With CS[C@H]1O[C@H](C(NC(=O)C2CCNCC2)C(C)Cl)[C@H](O)[C@H](O)[C@H]1O (stereo partly drawn) the MIC was over 80 µg/mL.
In the case of CCCCCCCCc1ccnc(C(=O)NC(C(C)Cl)C2OC(SC)C(O)C(O)C2O)c1 (stereo not drawn), the MIC is reported as over 10 µg/mL.
CSC1OC(C(NC(=O)c2cccnc2)C(C)Cl)C(O)C(O)C1O (stereo not drawn) was tested, and the MIC was over 100 µg/mL.
With CCCC[C@@H]1CCN(CCO)[C@H](C(=O)NC(C(C)Cl)C2OC(SC)C(O)C(O)C2O)C1 (stereo partly drawn) the MIC was 0.16 µg/mL (≈ 0.331 µM).
Work on CCCCCCCC[C@@H]1CCN[C@H](C(=O)NC(C(C)Cl)C2OC(SC)C(O)C(O)C2O)C1 (stereo partly drawn) yielded an MIC of 0.3 µg/mL (≈ 0.606 µM).
With CSC1OC(C(NC(=O)[C@@H]2NCCC[C@@H]2C)C(C)Cl)C(O)C(O)C1O (stereo partly drawn) the MIC was 25 µg/mL (≈ 63 µM).
CC[C@@H]1CC[C@H](C(=O)NC(C(C)Cl)C2OC(SC)C(O)C(O)C2O)NC1 (stereo partly drawn) was tested, and the MIC was 2.5 µg/mL (≈ 6.08 µM).
Molecule CCc1cccc(C(=O)NC(C(C)Cl)C2OC(SC)C(O)C(O)C2O)n1 (stereo not drawn) has an MIC of over 25 µg/mL.
Work on CC[C@@H]1CCN(CCO)[C@H](C(=O)NC(C(C)Cl)C2OC(SC)C(O)C(O)C2O)C1 (stereo partly drawn) yielded an MIC of 2.5 µg/mL (≈ 5.49 µM).
